According to ChEMBL document CHEMBL1764950, “Diphenylamine-based retinoid antagonists: regulation of RAR and RXR function depending on the N-substituent” (Bioorg Med Chem, 2011):
pEC50: −log10 of the molar value. Calls of active or inactive are those of the source. The rule behind the calls is not given here.

These molecules were tested on HL-60 (assay: Inhibition of Am80-induced cell differentiation in human HL60 cells at 1 x 10^-6 M after 4 days by NBT reduction assay). Conditions: HL-60, 96 h.
Format: functional
Summary of the method: (§1)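 Cells were co-treated with 3.3 × 10⁻¹⁰ M Am80 plus test compound (ethanol, final below 0.5%), seeded at about 8 × 10⁴ cells/mL in RPMI1640 with 5% FBS, and held 4 days. The percentage of differentiated cells was determined by NBT/TPA reduction (20 min, 37 °C), counting at least 200 cells.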

Row | SMILES | Differentiated cells % at 1 µM [%]
1 | CC1(C)CCC(C)(C)c2cc(N(Cc3ccc(C(F)(F)F)cc3)c3ccc(C(=O)O)cc3)ccc21 | < 10
2 | CCOc1c(F)c(F)c(CN(c2ccc(C(=O)O)cc2)c2ccc3c(c2)C(C)(C)CCC3(C)C)c(F)c1F | < 10
3 | CCCCCCCN(c1ccc(C(=O)O)cc1)c1ccc2c(c1)C(C)(C)CCC2(C)C | < 10
4 | CC1(C)CCC(C)(C)c2cc(N(Cc3ccc4ccccc4c3)c3ccc(C(=O)O)cc3)ccc21 | < 10
5 | Cc1ccc(CN(c2ccc(C(=O)O)cc2)c2ccc3c(c2)C(C)(C)CCC3(C)C)cc1 | < 10
6 | CCCCCCCCN(c1ccc(C(=O)O)cc1)c1ccc2c(c1)C(C)(C)CCC2(C)C | < 10
7 | CC1(C)CCC(C)(C)c2cc(N(Cc3ccccc3-c3ccccc3)c3ccc(C(=O)O)cc3)ccc21 | < 10

These molecules were tested on HL-60 (assay: Inhibition of Am80-induced cell differentiation in human HL60 cells at 1 x 10^-7 M after 4 days by NBT reduction assay). Conditions: HL-60, 96 h.
Format: functional
Summary of the method: as §1

Row | SMILES | Differentiated cells % at 0.1 µM [%]
8 | CCOc1c(F)c(F)c(CN(c2ccc(C(=O)O)cc2)c2ccc3c(c2)C(C)(C)CCC3(C)C)c(F)c1F | < 10
9 | CC1(C)CCC(C)(C)c2cc(N(Cc3ccc4ccccc4c3)c3ccc(C(=O)O)cc3)ccc21 | 30
10 | CC1(C)CCC(C)(C)c2cc(N(Cc3ccccc3-c3ccccc3)c3ccc(C(=O)O)cc3)ccc21 | 10

What follows are molecules tested on Retinoid X receptor beta (Mus musculus) (assay: Antagonist activity at mouse RXRbeta expressed in COS-1 cells assessed as inhibition of PA024-induced transactivation by luciferase reporter gene assay). Conditions: not given.

Row | inhibition | SMILES
11 | inactive | CCOc1c(F)c(F)c(CN(c2ccc(C(=O)O)cc2)c2ccc3c(c2)C(C)(C)CCC3(C)C)c(F)c1F
12 | inactive | CCCCCCCN(c1ccc(C(=O)O)cc1)c1ccc2c(c1)C(C)(C)CCC2(C)C

These molecules were tested against Retinoic acid receptor gamma (Homo sapiens) (UniProt P13631) (assay: Antagonist activity at human RARgamma expressed in COS-1 cells assessed as inhibition of ATRA-induced transactivation by luciferase reporter gene assay). Conditions: not given.
Sequence of Retinoic acid receptor gamma (Homo sapiens) (P13631 whole entry, looked up): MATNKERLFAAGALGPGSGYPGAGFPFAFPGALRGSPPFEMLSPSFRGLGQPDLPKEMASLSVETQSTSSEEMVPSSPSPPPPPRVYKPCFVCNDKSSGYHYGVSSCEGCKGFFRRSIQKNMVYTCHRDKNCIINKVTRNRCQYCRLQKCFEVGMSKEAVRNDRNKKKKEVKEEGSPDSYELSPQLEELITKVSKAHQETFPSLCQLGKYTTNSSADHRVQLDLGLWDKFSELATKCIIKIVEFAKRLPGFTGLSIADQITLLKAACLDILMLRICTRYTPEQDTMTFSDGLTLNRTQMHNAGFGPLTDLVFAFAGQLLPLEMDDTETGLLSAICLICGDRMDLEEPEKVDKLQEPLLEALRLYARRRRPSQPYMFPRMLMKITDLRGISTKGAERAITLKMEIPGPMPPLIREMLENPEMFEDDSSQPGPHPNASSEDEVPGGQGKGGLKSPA

Row | inhibition | SMILES
13 | Dose-dependent effect | CCOc1c(F)c(F)c(CN(c2ccc(C(=O)O)cc2)c2ccc3c(c2)C(C)(C)CCC3(C)C)c(F)c1F
14 | Dose-dependent effect | CCCCCCCN(c1ccc(C(=O)O)cc1)c1ccc2c(c1)C(C)(C)CCC2(C)C

What follows are molecules tested on HL-60 (assay: Synergistic induction of human HL60 cell differentiation in presence of RAR agonist Am80 at 1 X 10^-10 M). Conditions: not given.
Format: functional
Summary of the method: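 Synergy was tested in HL-60 cells given test compound together with 1 × 10⁻¹⁰ M Am80 for 4 days, with each agent also assayed alone. Differentiation was scored by NBT reduction (0.2% NBT, 200 ng/mL TPA, 20 min, 37 °C; ≥200 cells). SEC₅₀ is the concentration giving 50% differentiated cells in the presence of Am80.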

Row | SMILES | SEC50
15 | CC1(C)CCC(C)(C)c2cc(N(CC3CC3)c3ccc(C(=O)O)cc3)ccc21 | 8.1 ×10⁻¹⁰ M
16 | CC1(C)CCC(C)(C)c2cc(Nc3ccc(C(=O)O)cc3)ccc21 | 2 ×10⁻⁸ M

The molecules below were run against Retinoic acid receptor RXR-alpha (Mus musculus) (UniProt P28700) (assay: Antagonist activity at mouse RXRalpha expressed in COS-1 cells assessed as inhibition of PA024-induced transactivation by luciferase reporter gene assay). Conditions: not given.
Sequence of Retinoic acid receptor RXR-alpha (Mus musculus) (P28700 whole entry, looked up): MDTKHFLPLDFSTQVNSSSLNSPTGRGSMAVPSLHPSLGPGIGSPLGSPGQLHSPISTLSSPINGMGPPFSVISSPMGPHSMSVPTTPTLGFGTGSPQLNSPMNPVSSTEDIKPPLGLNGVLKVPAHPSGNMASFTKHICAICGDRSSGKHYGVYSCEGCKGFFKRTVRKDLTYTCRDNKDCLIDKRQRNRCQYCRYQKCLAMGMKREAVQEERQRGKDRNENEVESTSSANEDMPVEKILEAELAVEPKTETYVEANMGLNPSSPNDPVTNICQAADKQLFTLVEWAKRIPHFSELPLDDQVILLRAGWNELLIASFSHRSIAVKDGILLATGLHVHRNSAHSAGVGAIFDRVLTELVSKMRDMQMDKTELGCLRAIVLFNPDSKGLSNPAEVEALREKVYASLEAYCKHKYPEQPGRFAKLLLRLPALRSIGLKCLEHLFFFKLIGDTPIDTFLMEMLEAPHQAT

Row | inhibition | SMILES
17 | inactive | CCOc1c(F)c(F)c(CN(c2ccc(C(=O)O)cc2)c2ccc3c(c2)C(C)(C)CCC3(C)C)c(F)c1F
18 | inactive | CCCCCCCN(c1ccc(C(=O)O)cc1)c1ccc2c(c1)C(C)(C)CCC2(C)C

Each molecule was assayed on Retinoid X receptor gamma (Mus musculus) (assay: Antagonist activity at mouse RXRgamma expressed in COS-1 cells assessed as inhibition of PA024-induced transactivation by luciferase reporter gene assay). Conditions: not given.

Row | inhibition | SMILES
19 | inactive | CCOc1c(F)c(F)c(CN(c2ccc(C(=O)O)cc2)c2ccc3c(c2)C(C)(C)CCC3(C)C)c(F)c1F
20 | inactive | CCCCCCCN(c1ccc(C(=O)O)cc1)c1ccc2c(c1)C(C)(C)CCC2(C)C

These molecules were tested against Retinoic acid receptor alpha (Homo sapiens) (UniProt P10276) (assay: Antagonist activity at human RARalpha expressed in COS-1 cells assessed as inhibition of Am80-induced transactivation by luciferase reporter gene assay). Conditions: not given.
Sequence of Retinoic acid receptor alpha (Homo sapiens) (P10276 whole entry, looked up): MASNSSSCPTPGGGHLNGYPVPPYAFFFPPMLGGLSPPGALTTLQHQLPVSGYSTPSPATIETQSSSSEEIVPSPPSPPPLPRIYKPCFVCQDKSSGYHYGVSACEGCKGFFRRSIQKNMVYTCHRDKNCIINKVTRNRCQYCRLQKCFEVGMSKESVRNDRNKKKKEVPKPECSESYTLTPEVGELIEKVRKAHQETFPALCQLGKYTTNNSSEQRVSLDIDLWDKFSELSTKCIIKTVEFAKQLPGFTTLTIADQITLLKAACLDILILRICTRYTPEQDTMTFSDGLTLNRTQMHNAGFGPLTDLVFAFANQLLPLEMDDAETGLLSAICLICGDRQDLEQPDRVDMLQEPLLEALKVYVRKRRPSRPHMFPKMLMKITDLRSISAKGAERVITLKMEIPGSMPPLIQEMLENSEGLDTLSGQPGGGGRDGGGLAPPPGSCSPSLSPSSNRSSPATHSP

Row | inhibition | SMILES
21 | Dose-dependent effect | CCOc1c(F)c(F)c(CN(c2ccc(C(=O)O)cc2)c2ccc3c(c2)C(C)(C)CCC3(C)C)c(F)c1F
22 | Dose-dependent effect | CCCCCCCN(c1ccc(C(=O)O)cc1)c1ccc2c(c1)C(C)(C)CCC2(C)C

These molecules were tested on HL-60 (assay: Induction of human HL60 cell differentiation by NBT reduction assay). Conditions: not given.
Format: functional, cell-based
Summary of the method: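 HL-60 cells in RPMI1640 with 5% FBS were seeded at about 8 × 10⁴ cells/mL and given compound from a 2 mM ethanol stock (final ethanol below 0.5%) for 4 days. Differentiation was scored by NBT reduction: 20 min at 37 °C with 0.2% NBT and 200 ng/mL TPA, counting formazan-positive cells among at least 200. EC₅₀ is the concentration differentiating 50% of cells with compound alone.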

Row | SMILES | Activity
23 | CC1(C)CCC(C)(C)c2cc(N(Cc3ccc(C(F)(F)F)cc3)c3ccc(C(=O)O)cc3)ccc21 | inactive
24 | CCOc1c(F)c(F)c(CN(c2ccc(C(=O)O)cc2)c2ccc3c(c2)C(C)(C)CCC3(C)C)c(F)c1F | inactive
25 | CC1(C)CCC(C)(C)c2cc(N(Cc3ccccc3)c3ccc(C(=O)O)cc3)ccc21 | inactive
26 | CCCCCCCN(c1ccc(C(=O)O)cc1)c1ccc2c(c1)C(C)(C)CCC2(C)C | inactive
27 | CC1(C)CCC(C)(C)c2cc(N(Cc3ccc4ccccc4c3)c3ccc(C(=O)O)cc3)ccc21 | inactive
28 | Cc1ccc(CN(c2ccc(C(=O)O)cc2)c2ccc3c(c2)C(C)(C)CCC3(C)C)cc1 | inactive
29 | CCCCCCCCN(c1ccc(C(=O)O)cc1)c1ccc2c(c1)C(C)(C)CCC2(C)C | inactive
30 | CC1(C)CCC(C)(C)c2cc(N(Cc3ccccc3-c3ccccc3)c3ccc(C(=O)O)cc3)ccc21 | inactive

Same assay, conditions: Homo sapiens, HL-60; read-out: EC50

Row | pEC50 | SMILES
31 | 6.17 | CC1(C)CCC(C)(C)c2cc(Nc3ccc(C(=O)O)cc3)ccc21

Same assay, conditions: hl-60

Row | EC50 | SMILES
32 | Not Active | CC1(C)CCC(C)(C)c2cc(N(CC3CC3)c3ccc(C(=O)O)cc3)ccc21

The molecules below were run on HL-60 (assay: Inhibition of Am80-induced cell differentiation in human HL60 cells by NBT reduction assay). Conditions: not given.
Format: functional, cell-based
Summary of the method: as §1

Row | SMILES | inhibition
33 | CC1(C)CCC(C)(C)c2cc(N(Cc3ccc(C(F)(F)F)cc3)c3ccc(C(=O)O)cc3)ccc21 | Dose-dependent effect
34 | CCOc1c(F)c(F)c(CN(c2ccc(C(=O)O)cc2)c2ccc3c(c2)C(C)(C)CCC3(C)C)c(F)c1F | Dose-dependent effect
35 | CCCCCCCN(c1ccc(C(=O)O)cc1)c1ccc2c(c1)C(C)(C)CCC2(C)C | Dose-dependent effect
36 | CC1(C)CCC(C)(C)c2cc(N(Cc3ccc4ccccc4c3)c3ccc(C(=O)O)cc3)ccc21 | Dose-dependent effect
37 | Cc1ccc(CN(c2ccc(C(=O)O)cc2)c2ccc3c(c2)C(C)(C)CCC3(C)C)cc1 | Dose-dependent effect
38 | CCCCCCCCN(c1ccc(C(=O)O)cc1)c1ccc2c(c1)C(C)(C)CCC2(C)C | Dose-dependent effect
39 | CC1(C)CCC(C)(C)c2cc(N(Cc3ccccc3-c3ccccc3)c3ccc(C(=O)O)cc3)ccc21 | Dose-dependent effect

These molecules were tested against Retinoic acid receptor beta (Homo sapiens) (UniProt P10826) (assay: Antagonist activity at human RARbeta expressed in COS-1 cells assessed as inhibition of Am80-induced transactivation by luciferase reporter gene assay). Conditions: not given.
Sequence of Retinoic acid receptor beta (Homo sapiens) (P10826 whole entry, looked up): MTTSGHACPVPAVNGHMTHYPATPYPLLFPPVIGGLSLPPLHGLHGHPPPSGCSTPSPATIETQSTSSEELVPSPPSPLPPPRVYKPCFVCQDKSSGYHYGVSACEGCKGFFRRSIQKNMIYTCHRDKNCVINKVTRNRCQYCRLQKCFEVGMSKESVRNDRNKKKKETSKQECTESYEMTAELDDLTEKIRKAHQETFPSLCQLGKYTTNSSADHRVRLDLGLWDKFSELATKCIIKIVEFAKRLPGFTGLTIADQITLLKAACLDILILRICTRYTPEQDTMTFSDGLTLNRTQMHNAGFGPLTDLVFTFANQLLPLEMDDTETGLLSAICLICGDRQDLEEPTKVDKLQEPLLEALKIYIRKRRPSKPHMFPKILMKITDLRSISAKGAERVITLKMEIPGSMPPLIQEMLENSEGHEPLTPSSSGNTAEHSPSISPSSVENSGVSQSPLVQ

Row | inhibition | SMILES
40 | Dose-dependent effect | CCOc1c(F)c(F)c(CN(c2ccc(C(=O)O)cc2)c2ccc3c(c2)C(C)(C)CCC3(C)C)c(F)c1F
41 | Dose-dependent effect | CCCCCCCN(c1ccc(C(=O)O)cc1)c1ccc2c(c1)C(C)(C)CCC2(C)C
